Results published in ChEMBL document CHEMBL4261628, “1H-pyrrolo[2,3-b]pyridine: A new scaffold for human neutrophil elastase (HNE) inhibitors” (Bioorg Med Chem, 2018).
Calls of active or inactive are those of the source. The rule behind the calls is not given here.

Biological target: T1, Neutrophil elastase (Homo sapiens) (UniProt P08246)
T1 sequence (whole entry): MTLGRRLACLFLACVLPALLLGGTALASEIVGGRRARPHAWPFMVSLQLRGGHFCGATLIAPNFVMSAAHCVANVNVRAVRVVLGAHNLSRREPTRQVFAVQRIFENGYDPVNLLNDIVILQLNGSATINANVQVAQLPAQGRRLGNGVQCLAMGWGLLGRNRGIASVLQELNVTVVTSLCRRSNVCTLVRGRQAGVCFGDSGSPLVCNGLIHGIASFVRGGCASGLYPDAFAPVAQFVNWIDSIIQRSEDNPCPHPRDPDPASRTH
Experiment: Inhibition of human neutrophil elastase at 50 uM using N-methylsuccinyl-Ala-Ala-Pro-Val-7-amino-4-methylcoumarin as substrate measured every 30 secs for 10 mins by fluorescence assay
Summary of the method: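 HNE (20 mU/mL) in 200 mM Tris-HCl pH 7.5 with 0.01% BSA and 0.05% Tween-20. Compound from 5 mM DMSO stock, 1% DMSO final, tested up to 50 µM. Reaction started with 25 µM final substrate. Fluorescence read at ex 355/em 460 nm, 25 °C. No inhibition at 50 µM is reported as N.A.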

inhibition	Compound
inactive	N#Cc1cn(CC(=O)Nc2ccccc2)c2ncccc12
inactive	Cc1cccc(C(=O)n2ccc3cccnc32)c1
inactive	Cc1cccc(C(=O)n2cc(-c3ccsc3)c3cccnc32)c1
inactive	CCOC(=O)c1cn(CC(=O)Nc2ccccc2)c2ncccc12

Compound	inhibition
Cn1cc(C(=O)Nc2ccccc2)c2cccnc21	inactive

System: not listed separately
Experiment: Half life in 0.05 M phosphate buffer of pH 7.3 at 25 degC by spectrophotometric analysis
Format: physicochemical

half-life [h]	Compound
1.9	CCCCC(=O)n1cc(C#N)c2cccnc21
6.8	N#Cc1cn(C(=O)C2CC2)c2ncccc12
1.9	Cc1cccc(C(=O)n2cc(C#N)c3cccnc32)c1
14.4	CCOC(=O)c1cn(C(=O)C2CC2)c2ncccc12
2.6	Cc1ccc(C(=O)n2cc(C#N)c3cccnc32)cc1

Second part, the compound before the results:

Compound	half-life [h]
Cc1cccc(C(=O)n2cc(C(=O)Nc3ccccc3)c3cccnc32)c1	3.4
Cc1cccc(C(=O)n2cc([N+](=O)[O-])c3cccnc32)c1	0.4
CCOC(=O)c1cn(C(=O)c2cccc(C)c2)c2ncccc12	3.5
Cc1cccc(C(=O)n2cc(-c3nc(C)no3)c3cccnc32)c1	2.4
CCOC(=O)c1cn(C(=O)c2ccc(C)cc2)c2ncccc12	4.3
